pIC50, pKi: −log10 of the molar value.
Tests used:
[1] = Cytotoxicity against human MML1 cells assessed as decrease in cell viability after 48 hrs by MTT assay; format: functional, cell-based
SK-MEL-2 [2] = assay: Cytotoxicity against human SK-MEL-2 cells assessed as cell viability at 16 uM after 48 hrs by MTT assay; format: functional; conditions: SK-MEL-2, 48 h, read-out: Activity
[3] = Tmax in mouse at 10 mg/kg, iv by LC-MS/MS method; format: ADME, organism-based; conditions: in vivo
Outline: (§1)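 For IV dosing, compound dissolved in DMSO:ethanol (2:1), total volume no more than 30 μL. For oral dosing, compound given in a self-microemulsifying delivery system (60% surfactant, emulsifier OP:Cremophor EL 1:1; 30% PEG 400; 10% ethyl oleate), total volume no more than 100 μL. Plasma levels measured by previously described methods.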

T47D [4] = assay: Cytotoxicity against human T47D cells assessed as cell viability at 16 uM after 48 hrs by MTT assay; format: functional; conditions: read-out: Activity
COLO 201 [5] = assay: Cytotoxicity against human COLO201 cells assessed as decrease in cell viability after 48 hrs by trypan blue exclusion and LDH release; conditions: COLO 201, 48 h
MDA-MB-231 [6] = assay: Cytotoxicity against human MDA-MB-231 cells assessed as decrease in cell viability after 48 hrs by trypan blue exclusion and LDH release; conditions: MDA-MB-231, 48 h
NCI-H460 [7] = assay: Cytotoxicity against human NCI-H460 cells assessed as cell viability at 16 uM after 48 hrs by MTT assay; format: functional; conditions: NCI-H460, 48 h, read-out: Activity
BXPC-3 [8] = assay: Cytotoxicity against human BxPC3 cells assessed as decrease in cell viability after 48 hrs by MTT assay; format: functional, cell-based; conditions: BXPC-3, 48 h
[9] = Plasma concentration in mouse at 100 mg/kg, po at 60 mins by LC-MS/MS method; format: ADME, organism-based; outline: as §1
Lipid bilayer = assay: Induction of DOPC/n-decane bilayer property changes assessed as concentration required to double gramicidin-induced quencher influx rate by […]
HT-29 [10] = assay: Cytotoxicity against human HT-29 cells assessed as cell viability at 16 uM after 48 hrs by MTT assay; format: functional; conditions: HT-29, 48 h, read-out: Activity
PANC-1 [11] = assay: Cytotoxicity against human PANC1 cells assessed as decrease in cell viability after 48 hrs by MTT assay; format: functional, cell-based; conditions: PANC-1, 48 h
SK-MEL-2 [12] = assay: Cytotoxicity against human SK-MEL-2 cells assessed as decrease in cell viability after 48 hrs by MTT assay; format: functional, cell-based; conditions: SK-MEL-2, 48 h
[13] = Cmax in mouse at 100 mg/kg, po by HPLC method; format: ADME, organism-based; design: dose 100 mg/kg, route oral; conditions: in vivo
Outline: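 For oral dosing, polyphenol was dissolved in a self-microemulsifying delivery system: 60% surfactant (emulsifier OP:Cremophor EL 1:1), 30% cosurfactant (PEG 400) and 10% oil (ethyl oleate). Total volume given was never above 100 μL. Plasma levels were quantified by previously described methods.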

MDA-MB-231 [14] = assay: Cytotoxicity against human MDA-MB-231 cells assessed as cell viability at 16 uM after 48 hrs by MTT assay; format: functional; conditions: MDA-MB-231, 48 h, read-out: Activity
[15] = Tmax in mouse at 100 mg/kg, po by HPLC method; format: ADME, organism-based; conditions: in vivo
Outline: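 Given orally in a self-microemulsifying delivery system (60% surfactant, emulsifier OP:Cremophor EL 1:1; 30% PEG 400 cosurfactant; 10% ethyl oleate oil), total volume no more than 100 μL. Plasma levels measured by previously described methods.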

COLO 201 [16] = assay: Cytotoxicity against human COLO201 cells assessed as cell viability at 16 uM after 48 hrs by MTT assay; format: functional; conditions: COLO 201, 48 h, read-out: Activity
LN-229 [17] = assay: Cytotoxicity against human LN229 cells assessed as cell viability at 16 uM after 48 hrs by MTT assay; format: functional; conditions: LN-229, 48 h, read-out: Activity
[18] = Cmax in mouse at 10 mg/kg, iv by LC-MS/MS method; format: ADME, organism-based; design: dose 10 mg/kg, route intravenous; conditions: in vivo
Outline: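 Mouse iv dosing used polyphenol dissolved in DMSO:ethanol (2:1), with total injected volume never above 30 μL. Plasma levels were measured by previously described methods.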

HT-29 [19] = assay: Cytotoxicity against human HT-29 cells assessed as decrease in cell viability after 48 hrs by trypan blue exclusion and LDH release; conditions: HT-29, 48 h
U-87 MG [20] = assay: Cytotoxicity against human U87 cells assessed as cell viability at 16 uM after 48 hrs by MTT assay; format: functional, U-87MG ATCC; conditions: read-out: Activity
BXPC-3 [21] = assay: Cytotoxicity against human BxPC3 cells assessed as cell viability at 16 uM after 48 hrs by MTT assay; format: functional; conditions: BXPC-3, 48 h, read-out: Activity
[22] = Displacement of [3H]resveratrol from Sprague-Dawley rat brain plasma membranes after 1 hr by beta counting method; format: cell membranes
A549 [23] = assay: Cytotoxicity against human A549 cells assessed as decrease in cell viability after 48 hrs by trypan blue exclusion and LDH release; conditions: A549, 48 h
[24] = Plasma concentration in mouse at 10 mg/kg, iv at 60 mins by LC-MS/MS method; format: ADME, organism-based; outline: as §1
T47D [25] = assay: Cytotoxicity against human T47D cells assessed as decrease in cell viability after 48 hrs by trypan blue exclusion and LDH release
PANC-1 [26] = assay: Cytotoxicity against human PANC1 cells assessed as cell viability at 16 uM after 48 hrs by MTT assay; format: functional; conditions: PANC-1, 48 h, read-out: Activity
NCI-H460 [27] = assay: Cytotoxicity against human NCI-H460 cells assessed as decrease in cell viability after 48 hrs by MTT assay; format: functional, cell-based; conditions: NCI-H460, 48 h
[28] = Cytotoxicity against human MML1 cells assessed as cell viability at 16 uM after 48 hrs by MTT assay; format: functional; conditions: read-out: Activity
U-87 MG [29] = assay: Cytotoxicity against human U87 cells assessed as decrease in cell viability after 48 hrs by trypan blue exclusion and LDH release
A549 [30] = assay: Cytotoxicity against human A549 cells assessed as cell viability at 16 uM after 48 hrs by MTT assay; format: functional; conditions: A549, 48 h, read-out: Activity
LN-229 [31] = assay: Cytotoxicity against human LN229 cells assessed as decrease in cell viability after 48 hrs by trypan blue exclusion and LDH release; conditions: LN-229, 48 h
BXPC-3 [32] = assay: Cytotoxicity against human BxPC3 cells assessed as cell viability at 6 uM after 48 hrs by MTT assay; format: functional; conditions: BXPC-3, 48 h, read-out: Activity
PANC-1 [33] = assay: Cytotoxicity against human PANC1 cells assessed as cell viability at 6 uM after 48 hrs by MTT assay; format: functional; conditions: PANC-1, 48 h, read-out: Activity
SK-MEL-2 [34] = assay: Cytotoxicity against human SK-MEL-2 cells assessed as cell viability at 6 uM after 48 hrs by MTT assay; format: functional; conditions: SK-MEL-2, 48 h, read-out: Activity
NCI-H460 [35] = assay: Cytotoxicity against human NCI-H460 cells assessed as cell viability at 6 uM after 48 hrs by MTT assay; format: functional; conditions: NCI-H460, 48 h, read-out: Activity
[36] = Cytotoxicity against human MML1 cells assessed as cell viability at 6 uM after 48 hrs by MTT assay; format: functional; conditions: read-out: Activity
U-87 MG [37] = assay: Cytotoxicity against human U87 cells assessed as cell viability at 6 uM after 48 hrs by MTT assay; format: functional, U-87MG ATCC; conditions: read-out: Activity
MDA-MB-231 [38] = assay: Cytotoxicity against human MDA-MB-231 cells assessed as cell viability at 6 uM after 48 hrs by MTT assay; format: functional; conditions: MDA-MB-231, 48 h, read-out: Activity
A549 [39] = assay: Cytotoxicity against human A549 cells assessed as cell viability at 6 uM after 48 hrs by MTT assay; format: functional; conditions: A549, 48 h, read-out: Activity
T47D [40] = assay: Cytotoxicity against human T47D cells assessed as cell viability at 6 uM after 48 hrs by MTT assay; format: functional; conditions: read-out: Activity
HT-29 [41] = assay: Cytotoxicity against human HT-29 cells assessed as cell viability at 6 uM after 48 hrs by MTT assay; format: functional; conditions: HT-29, 48 h, read-out: Activity
Cannabinoid receptor 1 = Cannabinoid receptor 1 (Homo sapiens, UniProt P21554); assay: Displacement of […] from human recombinant CB1 receptor expressed in Chem1 cells after 90 mins by scintillation counting method; format: cell-based
COLO 201 [42] = assay: Cytotoxicity against human COLO201 cells assessed as cell viability at 6 uM after 48 hrs by MTT assay; format: functional; conditions: COLO 201, 48 h, read-out: Activity
LN-229 [43] = assay: Cytotoxicity against human LN229 cells assessed as cell viability at 6 uM after 48 hrs by MTT assay; format: functional; conditions: LN-229, 48 h, read-out: Activity

Sequence of Cannabinoid receptor 1 (P21554 whole entry): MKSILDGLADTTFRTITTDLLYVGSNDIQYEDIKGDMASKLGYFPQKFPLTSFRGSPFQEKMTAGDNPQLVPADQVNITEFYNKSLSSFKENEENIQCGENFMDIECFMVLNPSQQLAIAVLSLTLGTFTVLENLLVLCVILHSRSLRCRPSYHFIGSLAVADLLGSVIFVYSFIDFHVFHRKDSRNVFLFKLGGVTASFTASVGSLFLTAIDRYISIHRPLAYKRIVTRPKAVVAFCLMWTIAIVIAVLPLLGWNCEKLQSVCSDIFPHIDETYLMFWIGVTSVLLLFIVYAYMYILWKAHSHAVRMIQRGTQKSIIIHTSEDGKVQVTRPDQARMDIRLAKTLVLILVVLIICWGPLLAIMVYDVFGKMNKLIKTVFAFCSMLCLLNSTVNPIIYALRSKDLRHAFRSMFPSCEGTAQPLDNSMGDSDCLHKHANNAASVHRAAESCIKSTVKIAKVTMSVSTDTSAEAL

Compound	pIC50 [1]	Tmax [3] [min]	pIC50 (COLO 201 [5])	pIC50 (MDA-MB-231 [6])	pIC50 (BXPC-3 [8])	concentration at 1 h [9] [µM]	Activity (Lipid bilayer) [µM]	pIC50 (PANC-1 [11])	pIC50 (SK-MEL-2 [12])	Cmax [13] [µM]	Tmax [15] [min]	Cmax [18] [µM]	pIC50 (HT-29 [19])	pKi [22]	pIC50 (A549 [23])	concentration at 1 h [24] [µM]	pIC50 (T47D [25])	pIC50 (NCI-H460 [27])	pIC50 (U-87 MG [29])	pIC50 (LN-229 [31])	further results
Oc1ccc(/C=C/c2cc(O)cc(O)c2)cc1 [RESVERATROL]	4.92	5	4.43	4.82	4.85	< 1	11.3	4.41	4.85	11	10	32	4.57	6.99	4.80	< 1	4.60	4.92	4.70	4.96	viability at 16 µM (SK-MEL-2 [2]): 95%; viability at 16 µM (T47D [4]): 99%; viability at 16 µM (NCI-H460 [7]): 94%; viability at 16 µM (HT-29 [10]): 98%; viability at 16 µM (MDA-MB-231 [14]): 95%; viability at 16 µM (COLO 201 [16]): 96%; viability at 16 µM (LN-229 [17]): 102%; viability at 16 µM (U-87 MG [20]): 99%; viability at 16 µM (BXPC-3 [21]): 98%; viability at 16 µM (PANC-1 [26]): 105%; viability at 16 µM [28]: 94%; viability at 16 µM (A549 [30]): 93%
O=C(O[C@@H]1Cc2c(O)cc(O)cc2O[C@@H]1c1cc(O)c(O)c(O)c1)c1cc(O)c(O)c(O)c1 [EPIGALOCATECHIN GALLATE]	4.60	5	4.42	4.08	4.48	< 1	11.2	4.21	4.51	5	30	12	4.22	7.35 to 7.60	4.54	< 1	4.24	4.74	4.74	4.82	viability at 6 µM (BXPC-3 [32]): 97%; viability at 6 µM (PANC-1 [33]): 95%; viability at 6 µM (SK-MEL-2 [34]): 99%; viability at 6 µM (NCI-H460 [35]): 105%; viability at 6 µM [36]: 102%; viability at 6 µM (U-87 MG [37]): 98%; viability at 6 µM (MDA-MB-231 [38]): 102%; viability at 6 µM (A549 [39]): 103%; viability at 6 µM (T47D [40]): 100%; viability at 6 µM (HT-29 [41]): 96%; pKi (Cannabinoid receptor 1): 4.47; viability at 6 µM (COLO 201 [42]): 100%; viability at 6 µM (LN-229 [43]): 106%
COc1cc(CNC(=O)CCCC/C=C/C(C)C)ccc1O	–	–	–	–	–	–	18	–	–	–	–	–	–	–	–	–	–	–	–	–	–
